This is a sample that favours compounds with a hit; in the whole collection about 4.4% have one here.
AHR activator = human AHR activation. AID 2796. actives 2.5% (n = 320,000). activation, % at 5 µM. P35869. AHR-responsive luciferase reporter cells, luminescence; in the data active means activation above about 47%;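 further: 0% = vehicle wells and 100% = reference agonist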
AI-2 QS modul = modulates the Vibrio harveyi AI-2 quorum sensing system; Vibrio harveyi JMH597 AI-2 luminescence/OD600 ratio, 9 h; stronger effect = lower value; strain lacks LuxN and CqsS sensors; 0 = neutral-control median; activity change, % at 7.5 µM; actives 0.4% (n = 300,000); in the data active means activity change below about -75%, passing the limit was not always enough; inconclusive means no clear call, values can overlap the other calls;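 further: luminescence divided by OD600 gain over 9 h not by final OD600 alone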
MsrA inhibitor = inhibits bovine methionine sulfoxide reductase A; purified bovine MsrA, absorbance read-out; inhibition, % at 15.5 µM; actives 0.75% (n = 360,000); in the data active means inhibition above about 4.5%;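 further: 0% = vehicle wells with enzyme and 100% = reference inhibitor wells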
TbMetRS inhib = blocks T. brucei methionyl-tRNA synthetase activity; purified T. brucei MetRS, ATP depletion, Kinase-Glo luminescence; inhibition, % at 11.9 µM; actives 0.4% (n = 360,000);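 active means inhibition above a per-plate cutoff of the control wells' mean inhibition plus 3 SD, cut at about 5.5% in these data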;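 further: 0% = DMSO wells median and 100% = median of wells with control inhibitor compound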
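Material – parasite MetRS enzyme · Medium – HEPES-MgCl2-KCl buffer plus DTT, spermine, BSA, pyrophosphatase · Reagent – ATP, methionine and E. coli bulk tRNA substrates · Times – 15 min enzyme-compound preincubation, 2 h reaction, 10 min detection, 25 °C · Measured by – luminescence of leftover ATP · Evaluation – percent inhibition relative to median high and low control wells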
m5-HT2A agonist = activates the mouse 5-HT2A serotonin receptor; AID 624169; actives 0.66% (n = 360,000); P35363; activation, % at 7.6 µM; CHO-K1 mHTR2A beta-arrestin complementation, luminescence; percent of 30 µM serotonin response;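 active means activation above a run cutoff, the mean activation of all tested compounds plus 3 SD, cut at about 14% in these data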;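 further: 0% = plate median of compound wells and 100% = 30 µM serotonin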
Target sequence (P35363 whole entry, looked up): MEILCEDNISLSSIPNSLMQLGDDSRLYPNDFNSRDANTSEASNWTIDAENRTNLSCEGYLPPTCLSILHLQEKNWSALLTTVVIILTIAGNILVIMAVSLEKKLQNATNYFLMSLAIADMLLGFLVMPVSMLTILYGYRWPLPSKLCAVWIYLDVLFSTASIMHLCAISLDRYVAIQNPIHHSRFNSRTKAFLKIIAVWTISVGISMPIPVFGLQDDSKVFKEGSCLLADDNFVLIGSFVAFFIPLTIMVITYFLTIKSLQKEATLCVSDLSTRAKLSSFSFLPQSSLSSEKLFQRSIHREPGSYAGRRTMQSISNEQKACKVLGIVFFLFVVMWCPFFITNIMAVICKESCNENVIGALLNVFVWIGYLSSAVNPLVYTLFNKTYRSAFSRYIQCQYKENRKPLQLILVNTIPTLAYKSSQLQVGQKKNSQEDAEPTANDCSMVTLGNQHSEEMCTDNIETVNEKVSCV
MsrA act = activates bovine MsrA enzyme; activation, % at 10.6 µM; AID 602163; actives 0.3% (n = 360,000); purified bovine MsrA, absorbance read-out; in the data active means activation above about 7.5%;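 further: 0% = vehicle and 100% = reference activator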
Numbers without * were called inactive; ? = inconclusive; . = not tested or not shown.

SMILES | AHR activator | AI-2 QS modul | MsrA inhibitor | TbMetRS inhib | m5-HT2A agonist | MsrA act
COc1cccc(NCc2cc(=O)oc3cc(-c4ccccc4)c(O)cc23)c1 | 76* | 9 | 2 | 1 | -5 | -2
CCC(C(=O)NC1CCCC1)n1c(-c2ccncc2)nc2ccccc21 (centres undefined) | . | . | 1 | 0 | 2 | .
COc1ccc(C2=NCCn3nc4ccccc4c32)cc1 | 54* | . | 1 | -1 | 6 | -10
Cn1c(CNc2ccccc2)nc2ccccc21 | 65* | 7 | -1 | -1 | 1 | 2
Cc1cccc(NC(=O)c2ccc3c(c2)C(=O)N(c2ccccc2C)C3=O)n1 | 4 | 27 | 0 | 0 | -2 | -2
Cc1ccc(C#N)c(SCC(=O)Nc2nccs2)n1 | 63* | 29 | 1 | 0 | -1 | -4
O=C(CNC(=O)c1ccncc1)N/N=C/c1cc(Br)ccc1O | 4 | -23 | 0 | 0 | 0 | 1
Cc1cccc(NC(=O)CSc2ccc(-c3cccnc3)nn2)c1 | 50* | 15 | -1 | 0 | -7 | -3
CCOC(=O)N/N=C(/C)c1ccc([N+](=O)[O-])o1 | 0 | -88* | 1 | 0 | 3 | -3
O=C(C(=O)N1CCN(C(=O)C2CCC2)CC1)c1cccc(C(F)(F)F)c1 | . | . | 0 | . | . | .
CC1(C(=O)NS(=O)(=O)Cc2cccc(Cl)c2)CCN1C(=O)Cc1cccs1 (centres undefined) | . | . | 0 | 0 | 7 | -2
COc1ccc(-c2c(C(=O)c3ccccc3)[nH]c(N)c2C(=O)NCCc2c[nH]c3ccccc23)cc1 | . | . | 1 | . | . | .
Cc1ccc(NC(=O)C2CC(=O)N/C(=N/N=C/c3ccco3)S2)cc1 (centres undefined) | 42 | 25 | 0 | -1 | 9 | -8
COC(=O)c1c(NC(=O)c2cnccn2)sc2c1CCC2 | 32 | 17 | 0 | 0 | -1 | -1
CCOc1ccccc1OCC(=O)Nc1ccc(N2CCOCC2)cc1N1CCOCC1 | . | . | -2 | 0 | 0 | -3
Cc1cccc(C)c1NC(=O)C(c1ccncc1)n1c(=O)c(-c2cc3ccccc3[nH]2)nc2ccccc21 (centres undefined) | . | . | 0 | 0 | 7 | .
Cc1ccc(-c2csc3ncnc(N4CCN(C(=O)c5ccco5)CC4)c23)cc1 | -1 | . | 0 | 0 | 0 | -2
C(=N\Nc1nc2ccccc2[nH]1)/c1ccccc1 | 30 | 1 | 4 | 3 | -6 | -3
C[C@]12c3[nH]c4ccccc4c3CCN1C(=O)C(CC(=O)NCCN1CCOCC1)C[C@@H]2C(=O)N1CCOCC1 (some centres undefined) | 0 | . | 1 | -1 | 2 | -3
Cc1cccc(NC(=S)NC(=O)c2ccc(Br)o2)c1C | 36 | 7 | 0 | 0 | -5 | -4
CCc1cc2c(=O)n(CC(C)C)cnc2s1 | 4 | 15 | -1 | -1 | 1 | -4
COc1cc(-c2nc3n(n2)C(c2ccc(F)cc2)C2=C(CCCC2=O)N3)cc(OC)c1OC (centres undefined) | 82* | 12 | 0 | -1 | 1 | -8
Cc1cc(C)c2nc(-c3ccccn3)cc(C(=O)N3CCCC3)c2c1 | 56* | 4 | 3 | 0 | 8 | -3
N#C/C(=C(/O)CSc1ccccn1)c1nc2ccccc2s1 | 51* | 15 | 1 | 0 | 0 | -2
O=C(Nc1nc(-c2ccc(F)cc2)cs1)c1cccc(N2C(=O)CCC2=O)c1 | 48* | 4 | 1 | 0 | 5 | -2
SMILES | AHR activator | AI-2 QS modul | MsrA inhibitor | TbMetRS inhib | m5-HT2A agonist | MsrA act
Cc1cc(C)cc(NC(=O)NCC(O)COc2ccc([N+](=O)[O-])cc2)c1 (centres undefined) | 8 | 4 | -1 | 0 | -3 | -2
O=C1[C@H](Cc2ccccc2)NCC=CC[C@@H](c2ccc(Cl)cc2)N1Cc1ccccc1 | . | . | -1 | 0 | 2 | -4
O=C(CCS(=O)(=O)c1ccccc1)Nc1nc(-c2ccccn2)cs1 | 54* | 23 | -1 | 0 | -1 | -3
O=C(O)CN1C(=O)/C(=C\c2cc(Br)ccc2OCc2ccc(Cl)cc2Cl)SC1=S | 64* | 28 | . | 1 | 0 | -1
O=C(Nc1nc2c(cc3c4c(cccc42)CC3)s1)c1ccccc1Cl | 46 | 21 | 4.6* | -1 | 1 | -12
CC(=O)c1c(C)[nH]c(C(=O)Nc2cccc3ccccc23)c1C | 110* | -6 | 1 | -1 | 6 | -4
Cc1cc(=O)n2[nH]c(Nc3cccc(Cl)c3)nc2n1 | 22 | 4 | -2 | 3 | -1 | 1
CCOC(=O)[C@H]1[C@H]2COc3ccc(C)cc3[C@@H]2N2C(=O)CN(Cc3ccc(C)cc3)C(=O)[C@@]12C | 3 | . | -1 | 0 | 3 | -2
Cc1cc(-c2n[nH]c(=S)n2/N=C/c2ccccc2[N+](=O)[O-])n[nH]1 | 48* | 32 | 1 | -1 | 2 | -3
O=C(CNS(=O)(=O)c1ccc(Br)s1)N1CCN(c2ccc(F)cc2)CC1 | 0 | 0 | 0 | -1 | -4 | -2
O=C(NCCc1csc(-c2cccnc2)n1)c1ccccc1 | 4 | 7 | 1 | 0 | -3 | -2
O=C(COC(=O)/C=C/c1cccc(C(F)(F)F)c1)NC1CCS(=O)(=O)C1 (centres undefined) | -1 | . | 2 | 0 | 7 | -5
CCN1C(=S)N[C@@H](CCc2ccccc2)C(C(=O)OC)=C1C | 53* | -3 | 1 | 0 | -2 | -2
CC(=O)C1=CCC(c2ccccc2)N(S(C)(=O)=O)C1 (centres undefined) | . | . | -1 | -1 | 8 | -7
CCC(=O)N1c2ccccc2NC2=C(C(=O)CC(c3ccco3)C2)C1c1ccco1 (centres undefined) | 5 | 16 | 4.6* | 0 | -3 | -4
O=C(OCc1cc(Cl)ccc1OC(F)F)c1ccc([N+](=O)[O-])o1 | -1 | -99* | . | . | . | .
Oc1ccc(Nc2nc(-c3cccnc3)cs2)cc1 | 74* | 3 | . | 0 | -1 | -4
Cc1ccc(/C=N/NC(=O)C2COc3ccccc3O2)s1 (centres undefined) | 1 | 4 | 4 | 0 | 2 | -3
O=C(Nc1ccccc1Cl)c1cnccn1 | -4 | 15 | -1 | -1 | -2 | -1
N/C(=N\OC(=O)C1CC1)c1ccc([N+](=O)[O-])s1 | 0 | -88* | 1 | 0 | 3 | 1
CCc1ccc(NC(=S)NNC(=O)c2ccccc2OC(F)F)cc1 | 49* | 21 | . | . | . | .
CC(C)c1ccc(CNc2ccc([N+](=O)[O-])cn2)cc1 | 3 | -55 | 1 | -2 | 7 | -16
S=C(N/N=C/c1ccc(Cl)cc1)N1CCOCC1 | 71* | 2 | 1 | 0 | 0 | -2
CCc1c(Cc2ccccc2)ncn1CCc1ccccc1OC | . | . | 0 | . | . | .
Cc1cccc(S(=O)(=O)N2CCC[C@H]2C(=O)N2CCC[C@@H]2C(=O)NCc2ccccc2)c1 | . | . | 0 | . | . | .
O=C(N/N=C/c1cccnc1)c1ccc(Cn2cc([N+](=O)[O-])cn2)o1 | 63* | 23 | 2 | -1 | -3 | -11
C/C(=N\Nc1cccc2cccnc12)c1ccc(N)cc1 | 29 | -6 | 1 | 0 | 5 | -5
CCSc1nnc(CNc2ccc(C)cc2)n1C | 75* | 19 | 0 | 0 | 7 | -3
O=C(c1cnn2c(C(F)F)cc(C3CC3)nc12)N1CCc2ccccc2C1 | 49* | 33 | 1 | -2 | 4 | -12

Screening data: PubChem, several laboratories
